According to article PMC2704382 (Cell, 2009):
Like-named read-outs stand apart in the source and are kept apart here.

Columns and labels:
LEF/TCF = assay: TCF reporter activity in DISC1 knockdown cells; assay type: cell-based
[1] = tested on: DISC1 knockdown AHP cells; assay: BrdU incorporation in DISC1 knockdown AHP cells; assay type: cell-based
Outline: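 Lentivirus-transduced AHPs (GFP marker) seeded on polyornithine/fibronectin-coated coverslips and pulsed with BrdU (10 µM) in medium for 2 hours. Fixed in 4% paraformaldehyde and immunostained for BrdU. Five random fields and over 500 cells counted per experiment. Read-out is the percentage of GFP-positive cells also BrdU-positive.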

[2] = tested on: neural progenitor proliferation in mouse embryonic brains; assay: BrdU labeling in shRNA electroporated embryonic brains; assay type: in vivo
[3] = tested on: adult hippocampal progenitor proliferation in dentate gyrus; assay type: in vivo, mouse; conditions: 2 mg/kg every other day for 2 weeks, n=5
GSK3β [4] = assay: In vitro GSK3β kinase assay; assay type: biochemical; conditions: for Inhibition of GSK3β: in vitro kinase assay
GSK3β [5] = assay: GSK3β surface plasmon resonance; assay type: binding; conditions: SPR, peptide 25 µM

In the case of `Cc1c[nH]c(-c2cnc(NCCNc3ccc(C#N)cn3)nc2-c2ccc(Cl)cc2Cl)n1` [CHIR-99021], the TCF activity (LEF/TCF) was “rescued TCF activity in DISC1 knockdown cells to control levels”.

In the case of `Cn1cc(C2=C(c3ccc(Cl)cc3Cl)C(=O)NC2=O)c2ccccc21` [SB-216763], the “Cell proliferation evaluated by BrdU incorporation” value [1] was “restored cell proliferation”, the BrdU labeling index ([2]; DISC1 shRNA electroporated embryonic brains) was “rescued the BrdU labeling index” and the BrdU labeled cells ([2]; control shRNA electroporated mouse embryonic brains) was “increased BrdU labeled cells”. For the same compound, the TCF activity (LEF/TCF) was “rescued TCF activity in DISC1 knockdown cells to control levels”, the “Number of BrdU positive cells” value ([3]; DISC1 shRNA-1 injected mice) was “rescued the reduction in BrdU positive cells” and the “Number of BrdU positive cells” value ([3]; mice infected with control virus) was “significantly increased”.

With “DISCtide2: 15-mer peptide that encompasses mDISC1 amino acids 211 to 225 (SFSFIQLSLGAAGER)” the “Inhibition of GSK3β kinase activity” value (GSK3β [4]; data not shown, concentration not given) was “failed to inhibit” and the “Percent theoretical maximal response” value (GSK3β [5]) was 238%.

In the case of “DISCtide-1: synthesized peptide from mDISC1 spanning amino acids 195 to 238 (PADIASLPGFQDTFTSSFSFIQLSLGAAGERGEAEGCLPSREAE)”, the “Potency of GSK3β inhibition compared with L803-mts” value (GSK3β [4]; dose-response curve, n=3) was “more potently than L803-mts”, the “Dose dependence of inhibition of recombinant GSK3β catalytic activity” value (GSK3β [4]; in vitro) was “dose dependent” and the “Inhibition of GSK3β” value (GSK3β [4]; 10 µM peptide) was “inhibited”. The “Percent theoretical maximal response” value (GSK3β [5]) was 197%.

“Peptide-neg: synthesized peptide from mDISC1 spanning amino acids 40–77 (GYMRSTAGSGIGFLSPAVGMPHPSSAGLTGQQSQHSQS)” was tested, and the “Inhibition of GSK3β” value (GSK3β [4]; 80 µM peptide) was “did not inhibit” and the “Percent theoretical maximal response” value (GSK3β [5]) was 62%.
